≈ marks a conversion by molar mass, not a printed value.
Key:
[1] = system: Escherichia coli IFO 3301; assay: Agar disc diffusion, growth inhibition zone; format: cell-based; conditions: IFO3301, 24 h, read-out: Diameter of growth inhibition zone EC
Summary of the method: (§1)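 Filter paper discs (8 mm) were loaded with test compound in DMSO at 200 μg/disc, with gentamicin, ampicillin trihydrate and clotrimazole discs at 100 μg/disc. Discs were placed on Müller–Hinton agar plates previously inoculated with IFO strains and incubated at 37°C. Inhibition zone diameters were read after 24 h for bacteria and 48 h for C. albicans.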

[2] = system: carrageenan-induced paw edema; assay: Carrageenan-induced paw edema method in rats; format: in vivo, Sprague Dawley rats; conditions: for anti-inflammatory potency ratio relative to indomethacin: 40 mg/kg versus indomethacin
Summary of the method: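 Male Sprague Dawley rats (140–190 g, 20–23°C, 2-day acclimatisation) were used in groups of five. Test compound (20 or 40 mg/kg) or indomethacin (5 mg/kg) was given i.p. in 1 mL 0.5% aqueous CMC. One hour later, 0.1 mL 1% carrageenan in saline went into the right hind paw, with saline in the left. Paw volume was measured by water plethysmometer at 4 h. Protection was calculated versus vehicle control and reported as mean ± SEM, Student's t-test.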

[3] = system: Staphylococcus aureus IFO 3060; assay: Determination of MIC; format: cell-based; conditions: IFO3060, 24 h, read-out: MIC SA
Summary of the method: (§2)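 Broth two-fold dilution against IFO strains. Test compound and reference agents were dissolved in DMSO at 128 μg/mL and diluted two-fold from 128 to 0.5 μg/mL. Wells were inoculated with organism suspensions at 10^6 CFU/mL and incubated at 36°C for 24 h.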

[4] = system: Candida albicans IFO 0583; assay: Agar disc diffusion, growth inhibition zone; format: cell-based; conditions: for inhibitory activity against C. albicans (in words): 200 μg/disc, compared with clotrimazole
Summary of the method: as §1

normal albino mice = assay: Oral acute toxicity; format: in vivo; conditions: oral, mice; for LD16 / LD84: mortality at 24 hours
Summary of the method: (§3)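 Albino mice of either sex were dosed in six groups of six. Test compound was given by oral intubation as fresh suspensions (1–12%) in 0.5% aqueous CMC at 250, 500, 750, 1,000, 1,250 and 1,500 mg/kg. Mortality was recorded at 24 h, and LD16, LD50 and LD84 were calculated.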

Oral acute toxicity = format: in vivo, mice; conditions: both, albino, mouse, in vivo, po
Summary of the method: as §3

[5] = system: Bacillus subtilis IFO 3007; assay: Determination of MIC; format: cell-based; conditions: IFO3007, 24 h, read-out: MIC BS
Summary of the method: as §2

[6] = system: Micrococcus luteus IFO 3232; assay: Determination of MIC; format: cell-based; conditions: IFO3232, 24 h, read-out: MIC ML
Summary of the method: as §2

[7] = system: Pseudomonas aeruginosa IFO 3448; assay: Determination of MIC; format: cell-based; conditions: IFO3448, 24 h, read-out: MIC PA
Summary of the method: as §2

[8] = system: Escherichia coli IFO 3301; assay: Determination of MIC; format: cell-based; conditions: IFO3301, 24 h, read-out: MIC EC
Summary of the method: as §2

[9] = system: Candida albicans IFO 0583; assay: Determination of MIC; format: cell-based; conditions: IFO0583, read-out: MIC CA
Summary of the method: as §2

[10] = Candida albicans, IFO0583, 48 h, read-out: Diameter of growth inhibition zone CA

Question: Which results are given for O=C(O)CSc1nnc(C23CC4CC(CC(C4)C2)C3)n1-c1ccccc1 [Compound 14, 2-[5-(1-Adamantyl)-4-phenyl-1,2,4-triazol-3-ylsulfanyl]acetic acid]?
Answer: zone of inhibition at 200 µg/disc [1]: < 10 mm; anti-inflammatory potency ratio relative to indomethacin [2]: about 15%; MIC [3]: 8 µg/mL (≈ 21.7 µM); inhibitory activity against C. albicans (in words) [4]: marginal activity; zone of inhibition at 200 µg/disc [4, 10]: 12 mm; LD50 as percent of that of indomethacin (normal albino mice): 9.03%; LD16 (normal albino mice): 295 mg/kg; LD84 (normal albino mice): 1,338 mg/kg; LD50 at 24 h (Oral acute toxicity): 554 mg/kg

Question: What does the source list for CCOC(=O)CSc1nnc(C23CC4CC(CC(C4)C2)C3)n1-c1ccccc1 [Compound 13, Ethyl 2-[5-(1-adamantyl)-4-phenyl-1,2,4-triazol-3-ylsulfanyl]acetate]?
Answer: zone of inhibition at 200 µg/disc [1]: < 10 mm; anti-inflammatory potency ratio relative to indomethacin [2]: about 15%; MIC [3]: 4 µg/mL (≈ 10.1 µM); inhibitory activity against C. albicans (in words) [4]: marginal activity; zone of inhibition at 200 µg/disc [4, 10]: 12 mm; MIC [5]: 16 µg/mL (≈ 40.2 µM); LD50 as percent of that of indomethacin (normal albino mice): 5.41%; LD16 (normal albino mice): 499 mg/kg; LD84 (normal albino mice): 1,435 mg/kg; LD50 at 24 h (Oral acute toxicity): 924 mg/kg

Question: Which zone of inhibition at 200 µg/disc [1] does the source give for CCOC(=O)N1CCN(Cn2nc(C34CC5CC(CC(C5)C3)C4)n(-c3ccccc3)c2=S)CC1 [Compound 6b, Ethyl 4-{[3-(adamantan-1-yl)-4-phenyl-5-sulfanylidene-4,5-dihydro-1H-1,2,4-triazol-1-yl]methyl}piperazine-1-carboxylate] here?
Answer: < 10 mm

Question: What about the zone of inhibition at 200 µg/disc [4, 10] of the same compound?
Answer: < 10 mm

Question: What about the MIC [5] of the same compound?
Answer: 16 µg/mL (≈ 33.2 µM)

Question: Which results are given for CN(C)CCSc1nnc(C23CC4CC(CC(C4)C2)C3)n1C [Compound 9a, 2-{[5-(Adamantan-1-yl)-4-methyl-4H-1,2,4-triazol-3-yl]sulfanyl}-N,N-dimethyl-ethanamine]?
Answer: zone of inhibition at 200 µg/disc [1]: < 10 mm; zone of inhibition at 200 µg/disc [4, 10]: < 10 mm

Question: With CNC(C)C1CCC(N)C(OC2C(N)CC(N)C(OC3OCC(C)(O)C(NC)C3O)C2O)O1 (centres unmarked) [Gentamicin, gentamicin, reference compound] as the compound, how does the MIC [6] read?
Answer: 2 µg/mL (≈ 4.19 µM)

Question: What about the MIC [7] of the same compound?
Answer: 1 µg/mL (≈ 2.09 µM)

Question: And the zone of inhibition at 100 µg/disc [1]?
Answer: 20 mm

Question: And the MIC [3]?
Answer: 2 µg/mL (≈ 4.19 µM)

Question: And the MIC [8]?
Answer: 0.5 µg/mL (≈ 1.05 µM)

Question: And the MIC [5]?
Answer: 2 µg/mL (≈ 4.19 µM)

Question: What does the source list for CC1(C)S[C@@H]2[C@H](NC(=O)[C@H](N)c3ccccc3)C(=O)N2[C@H]1C(=O)O [Ampicillin, ampicillin, reference compound]?
Answer: MIC [6]: 2 µg/mL (≈ 5.72 µM); MIC [7]: 2 µg/mL (≈ 5.72 µM); zone of inhibition at 100 µg/disc [1]: 17 mm; MIC [3]: 2 µg/mL (≈ 5.72 µM); MIC [8]: 2 µg/mL (≈ 5.72 µM); MIC [5]: 0.5 µg/mL (≈ 1.43 µM)

Question: Which MIC [9] does the source give for Clc1ccccc1C(c1ccccc1)(c1ccccc1)n1ccnc1 [Clotrimazole, clotrimazole, reference compound] here?
Answer: 2 µg/mL (≈ 5.8 µM)

Question: And the zone of inhibition at 100 µg/disc [4, 10]?
Answer: 21 mm

Question: For COCCSc1nnc(C23CC4CC(CC(C4)C2)C3)n1-c1ccccc1 [Compound 11, 5-(1-Adamantyl)-3-[(2-methoxyethyl)sulfanyl]-4-phenyl-1,2,4-triazole], which zone of inhibition at 200 µg/disc [1] is on record?
Answer: < 10 mm

Question: What about the “reduction in edema at both dose levels” value ([2]; 20 and 40 mg/kg intraperitoneal, rats) of the same compound?
Answer: did not show any significant anti-inflammatory activity

Question: And the zone of inhibition at 200 µg/disc [4, 10]?
Answer: < 10 mm

Reference: article PMC4026406 (Drug Design, Development and Therapy, 2014)
